# Measurements taken from ChEMBL document CHEMBL3244100, “Effect of sparsomycin analogues on the puromycin-peptidyl transferase reaction on ribosomes” (J Med Chem, 1978).
# Active and inactive are the calls of the source. No cut-off for these calls is given here.
# Tests used:
# Bacterial 70S ribosome [1] = assay: Competitive inhibition of peptidyl transferase activity of Escherichia coli ribosome using Ac[14C]-L-Phe-tRNA/puromycin as donor/acceptor substrate assessed as acetyl[14C]phenylalanylpuromycin formation by double reciprocal plot analysis
# Outline: (§1)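 E. coli washed ribosomes (2.78 A260 units) charged with 20.8 pmol Ac[14C]Phe-tRNA in 100 mM Tris-Cl pH 7.5, 100 mM NH4Cl, 15 mM Mg(OAc)2, 0.65 mM DTT, 1.2 mM GTP, FWR, poly(U), 8 min at 28 °C. Mixture then added to puromycin with or without inhibitor, 28 °C. Product measured radiometrically. Ki from double reciprocal plots; highest concentration tested 2 × 10^-4 M.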
# [2] = target: T1, Bacterial 70S ribosome (Bacteria) (UniProt P0A7V0+P60723+P0AG67+P0A7R5+P0A7R9+P0A7S3+P0A7S9+P0AG59+P0ADZ4+P0A7T3+P0AG63+P0A7T7+P0A7U3+P0A7U7+P68679+P0A7V3+P0A7V8+P0A7W1+P02358+P02359+P0A7W7+P0A7X3+P0A7J3+P0A7J7+P0AA10+P0ADY3+P02413+P0ADY7+P0AG44+P0C018+P0A7K6+P0A7L0+P0A7L3+P0AG48+P61175+P0ADZ0+P60624+P68919+P0A7L8+P0A7M2+P0A7M6+P60422+P0AG51+P0A7N1+P0A7M9+P0A7N4+P0A7N9+P0A7P5+P0A7Q1+Q2EEQ2+P0A7Q6+P60438+P62399+P0AG55+P0A7K2); assay: Competitive inhibition of peptidyl transferase activity of Escherichia coli ribosome using Ac[14C]-L-Phe-tRNA/puromycin as donor/acceptor substrate assessed as acetyl[14C]phenylalanylpuromycin formation at 2 x 10^-4 M by double reciprocal plot analysis; outline: as §1
# [3] = target: T1, Bacterial 70S ribosome (Bacteria); assay: Competitive inhibition of peptidyl transferase activity of Escherichia coli ribosome using Ac[14C]-L-Phe-tRNA/puromycin as donor/acceptor substrate assessed as acetyl[14C]phenylalanylpuromycin formation incubated with donor substrate/enzyme prior to puromycin addition
# Outline: (§2)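 Ribosomes charged with Ac[14C]-L-Phe-tRNA as in the binding step (poly(U), GTP, FWR, Mg2+, 8 min, 28 °C). The charged mixture was preincubated with 10^-6 M inhibitor for 15 min at 28 °C before adding 10^-4 M puromycin. Ac[14C]Phe-puromycin formation was followed over time at 28 °C.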
# Bacterial 70S ribosome [4] = assay: Competitive inhibition of peptidyl transferase activity of Escherichia coli ribosome using Ac[14C]-L-Phe-tRNA/puromycin as donor/acceptor substrate assessed as acetyl[14C]phenylalanylpuromycin formation by Dixon plot analysis
# [5] = target: T1, Bacterial 70S ribosome (Bacteria); assay: Competitive inhibition of peptidyl transferase activity of Escherichia coli ribosome using Ac[14C]-L-Phe-tRNA/puromycin as donor/acceptor substrate assessed as acetyl[14C]phenylalanylpuromycin formation at 10^-6 M preincubated for 15 mins prior to puromycin addition; outline: as §2
smiles,measurement,setting,value
CCCSC[C@H](CO)NC(=O)/C=C/c1c(C)[nH]c(=O)[nH]c1=O,Ki,Bacterial 70S ribosome [1],1.1 µM
CCCSC[C@@H](CO)NC(=O)/C=C/c1c(C)[nH]c(=O)[nH]c1=O,inhibition,[2],inactive
CSCSCC(CO)NC(=O)/C=C/c1c(C)nc(O)nc1O (racemic),Ki,Bacterial 70S ribosome [1],1.09 µM
same,inhibition,[3],Active
CCCSCC(CO)NC(=O)/C=C/c1c(C)[nH]c(=O)[nH]c1=O (racemic),Ki,Bacterial 70S ribosome [4],2 µM
same,Ki,Bacterial 70S ribosome [1],2 µM
Cc1[nH]c(=O)[nH]c(=O)c1/C=C/C(=O)NC(CO)CSCc1ccccc1 (racemic),Ki,Bacterial 70S ribosome [1],1.21 µM
CCCCCC(CO)NC(=O)/C=C/c1c(C)[nH]c(=O)[nH]c1=O (racemic),Ki,Bacterial 70S ribosome [1],2.3 µM
Cc1[nH]c(=O)[nH]c(=O)c1/C=C/C(=O)NC(C)CO (racemic),inhibition,[2],inactive
CSC[S@@+]([O-])CC(CO)NC(=O)/C=C/c1c(C)[nH]c(=O)[nH]c1=O (stereo partly specified) [SPARSOMYCIN],inhibition,[5],Active
same,Ki,Bacterial 70S ribosome [1],0.5 µM
